Screening results: PubChem, several laboratories
This is a sample that favours compounds with a hit; in the whole collection about 2.6% have one here.
MT stabilizer – microtubule stabilization, imaging screen; hit rate 0.83% among 200,000; % tubulin-high responders, % at 10 µM; AID 2205; HeLa tubulin immunostaining HCS, 24 h; share of cells brighter than vehicle mean+2SD;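 active means plate Z-score above 3 for both tubulin-high and condensed-nucleus cell shares, with cell loss under 80%, at 10 µM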;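 further: anti alpha tubulin signal scored within the nucleus-defined area of each cell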
bCat nuc transl – alters nuclear translocation of beta-catenin in HeLa cells. immunofluorescence imaging. nuclear translocation activity, % at 5 µM. hit rate 0.3% among 190,000. AID 1665;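 active means nuclear translocation activity above 50% at 5 µM, with a well cell count of 50 or more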;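 further: per-cell ratio of nuclear to cytoplasmic median beta-catenin stain intensity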
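Read-out: Nuclear/cytoplasmic beta-catenin signal ratio, % activation | Assay system: Human HeLa cell line | Times: 24 h compound exposure at 37°C, 5% CO2 | Signal: Fluorescence imaging of beta-catenin antibody stain plus DAPI | Dosing: 5 µM primary, 0.02–20 µM confirmation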
NPY2 pot ag – human NPY-Y2 potentiation or agonism, primary screen. P49146. cells expressing NPY-Y2, potentiator/agonist read-out. activation, % at 3.6 µM. hit rate 0.45% among 220,000. AID 1359; in the data active means activation above about 27%;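 further: cells stimulated with NPY near EC25 plus isoproterenol at EC100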
Target sequence (P49146 whole entry, looked up): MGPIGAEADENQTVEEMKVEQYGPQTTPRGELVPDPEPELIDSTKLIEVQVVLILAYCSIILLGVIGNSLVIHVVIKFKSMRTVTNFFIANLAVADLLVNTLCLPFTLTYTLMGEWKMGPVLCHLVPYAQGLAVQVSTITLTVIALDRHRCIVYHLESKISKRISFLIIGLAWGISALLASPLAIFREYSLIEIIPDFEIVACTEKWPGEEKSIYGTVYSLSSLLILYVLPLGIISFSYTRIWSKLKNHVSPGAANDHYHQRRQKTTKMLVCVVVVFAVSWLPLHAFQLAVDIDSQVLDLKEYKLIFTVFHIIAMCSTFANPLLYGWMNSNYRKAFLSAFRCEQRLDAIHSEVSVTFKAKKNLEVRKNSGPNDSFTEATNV
NPY-Y2 antag – blocks the human neuropeptide Y Y2 receptor; P49146; NPY-Y2 expressing cells, antagonist mode; inhibition, % at 2.7 µM; hit rate 0.99% among 140,000; AID 793; in the data active means inhibition above about 17%
NPY Y1 blocker – NPY-Y1 (human) receptor antagonism; HEK293-CNG Y1 cells, membrane potential fluorescence; NPY at EC95, then isoproterenol; hit rate 1% among 200,000; inhibition, % at 3.6 µM;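 active means inhibition above the campaign mean inhibition of all tested compounds plus 3 SD, cut at about 20% in these data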
Target sequence (P25929 whole entry, looked up): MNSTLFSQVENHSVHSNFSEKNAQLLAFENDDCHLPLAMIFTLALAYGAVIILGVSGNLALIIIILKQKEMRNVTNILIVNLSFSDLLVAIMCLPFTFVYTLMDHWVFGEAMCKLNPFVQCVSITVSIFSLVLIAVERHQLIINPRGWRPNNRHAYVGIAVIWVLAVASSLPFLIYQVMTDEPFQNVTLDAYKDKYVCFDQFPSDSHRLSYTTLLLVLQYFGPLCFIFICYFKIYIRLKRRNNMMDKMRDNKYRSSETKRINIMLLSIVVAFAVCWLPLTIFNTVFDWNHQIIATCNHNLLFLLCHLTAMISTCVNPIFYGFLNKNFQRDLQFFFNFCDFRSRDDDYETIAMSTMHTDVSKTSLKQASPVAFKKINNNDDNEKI
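material = HEK293 cells with Y1 receptor plus CNG channel | also added = NPY 25 nM then isoproterenol 1 µM plus Ro 20-1724 25 µM | schedule = dye 3 h, compound 60 min room temperature, stimulation 45 min | measured by = membrane potential fluorescence | benchmarks = high control isoproterenol alone, low control NPY with isoproterenol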
NPY1 pot ag – human NPY-Y1 potentiation or agonism, primary screen | AID 1304 | NPY-Y1 expressing cells, potentiator/agonist activation | activation, % at 3.6 µM | P25929 | hit rate 0.37% among 220,000; in the data active means activation above about 33%, passing the limit was not always enough;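 further: cells stimulated with NPY at EC10 then isoproterenol at EC100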
NPY-Y1 confirm – human NPY-Y1 potentiation or agonism, confirmation. shares compounds with NPY1 pot ag. cell-based NPY-Y1 potentiator/agonist assay. activation, % at 3.6 µM. hit rate 20% among 280. AID 1546; in the data active means activation above about 45%;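 further: cells challenged with NPY at its EC10 plus isoproterenol stimulus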
NPY-Y2 counter – potentiates or activates NPY-Y2, counter-screen for NPY-Y1 hits; activation, % at 3.6 µM; shares compounds with NPY1 pot ag; hit rate 20% among 280; HEK293-CNG cells, membrane-potential fluorescence (FLIPR), 1536-well; in the data active means activation above about 33%
NPY-Y1 agonist – counter-screen for NPY-Y1 potentiators: agonists of human NPY-Y1; shares compounds with NPY1 pot ag; HEK293 Y1-CNGC, membrane potential fluorescence, agonist mode; activation, % at 3.6 µM; hit rate 50% among 280;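 active means percent activation above the mean of DMSO-only control wells plus 3 SD of those wells, cut at about 18% in these data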;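 further: cells challenged with isoproterenol plus Ro 20-1724 with no NPY in test wells; Y1 agonism lowers isoproterenol-driven cAMP and reduces probe fluorescence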
NPY-Y2 agonist – human NPY-Y2 agonism as NPY-Y1 counter-screen; shares compounds with NPY1 pot ag; activation, % at 3.6 µM; hit rate 67% among 280; AID 1698; HEK293 Y2-CNGC, membrane potential fluorescence, agonist mode;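 active means activation above the solvent-only control wells' mean plus 3 SD, cut at about 11% in these data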;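 further: agonism lowers cAMP so well fluorescence drops in active wells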
CNGC counter – CNG channel inhibition, counter-screen for NPY-Y1 potentiators | shares compounds with NPY1 pot ag | HEK293-CNG parental, isoproterenol cAMP, membrane potential fluorescence | inhibition, % at 3.6 µM | hit rate 42% among 280 | AID 1704;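 active means inhibition above the mean of stimulated solvent-only control wells plus 3 SD, cut at about 22% in these data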
Numbers stand for hits; n = inactive; x = no result shown.

SMILES | MT stabilizer | bCat nuc transl | NPY2 pot ag | NPY-Y2 antag | NPY Y1 blocker | NPY1 pot ag | NPY-Y1 confirm | NPY-Y2 counter | NPY-Y1 agonist | NPY-Y2 agonist | CNGC counter
O=C(Nc1ccc(F)cc1)C1C2CCC3C(CCC21)C3(Cl)Cl (centres undefined) | x | n | n | x | x | 52 | n | n | n | n | n
COc1ccc(OC)c(NC(=O)CN(c2ccc(C)cc2)S(=O)(=O)c2c(C)noc2C)c1 | n | n | n | n | n | n | x | x | x | x | x
CC(=O)c1ccccc1OCC(O)CN1CCN(CCN2C(=O)c3cccc4cccc(c34)C2=O)CC1 (centres undefined) | n | n | n | x | n | 36 | n | n | n | 20 | n
O=C(Nc1ccccc1F)Nc1ccc([N+](=O)[O-])cc1Cl | n | n | n | x | n | n | x | x | x | x | x
Cc1cc(C)c(C#N)c(N2CCN(Cc3ccccc3)CC2)n1 | n | n | n | n | n | 78 | n | n | n | n | n
Cc1c(/C=N/Nc2nc3ccccc3[nH]2)c2ccccc2n1C | x | n | n | x | x | 56 | 47 | 41 | 35 | 43 | 34
Cc1cc(C(F)F)nn1CC(=O)NCc1ccco1 | n | n | n | n | n | n | x | x | x | x | x
Cc1cccc(Nc2nc(N)c([N+](=O)[O-])c(NCc3ccccc3)n2)c1 | x | n | n | x | x | 50 | 48 | n | 33 | 31 | 45
CCCC(=O)Nc1ccc(NC(=O)CCc2ccccc2)cn1 | n | n | n | n | n | 52 | n | n | n | n | n
COc1cccc2c(=O)cn[nH]c12 | n | n | n | n | n | n | x | x | x | x | x
O=C(CN1C(=O)NC(c2ccccc2)(c2ccccc2)C1=O)c1c[nH]c2ccccc12 | n | n | n | x | n | 40 | n | n | 34 | 21 | 29
CC(C)(SC(=S)N1CCCCCC1)C(=O)O | n | n | n | x | n | n | x | x | x | x | x
Cc1ccc(-c2nc(Nc3ccc(N4CCOCC4)cc3)c3ccccc3n2)cc1 | x | n | n | x | x | 53.2 | 50.8 | 41.8 | 58.1 | 45.4 | 58.2
COc1ccc(OC)c(S(=O)(=O)N2c3ccccc3CC2C)c1 (centres undefined) | n | n | n | n | n | n | x | x | x | x | x
COc1ccc(C)cc1NC(=O)CSc1nnc(COc2ccc(Cl)cc2)n1Cc1ccco1 | n | n | n | n | n | n | x | x | x | x | x
Cc1ccc(Cn2nnc3c(=O)n(CC(=O)OCc4ccccc4)cnc32)cc1 | n | n | n | n | n | 49 | n | n | 18 | 11 | 30
COC(=O)c1sc(-c2ccc(C(C)(C)C)cc2)cc1NC(=O)c1ccccc1C(=O)O | x | n | n | x | x | 63.1 | 45.5 | n | 38.7 | 12.3 | 23.6
COc1cc(OC)cc(C(=O)Nc2ccc(NC(=O)c3ccco3)c(Cl)c2)c1 | n | n | n | x | n | 67.2 | n | n | n | n | n
c1cc2c3c(cccc3c1)NC1(CCCCCC1)N2 | n | n | n | n | n | n | x | x | x | x | x
O=C(O)/C=C/c1ccc(S(=O)(=O)NCc2ccco2)cc1 | n | n | n | x | n | 64 | n | n | n | n | n
N#CC(C#N)=C(Nc1ccc(F)cc1)SCc1cccc(Br)c1 | n | n | n | n | n | n | x | x | x | x | x
COc1ccc(Oc2c(Cl)cnn(-c3ccc(Cl)c(Cl)c3)c2=O)cc1 | n | n | n | n | n | 82 | 78 | 49 | 61 | 43 | 65
COc1ccc(N(CCCN2C(=O)c3cccc4cccc(c34)C2=O)C(=O)c2cccnc2)cc1 | n | n | n | x | n | n | x | x | x | x | x
Cc1ccc(NC(=O)CCc2c(C)nc3ncnn3c2C)nc1 | n | n | n | n | n | n | x | x | x | x | x
Cc1[nH]c2ccccc2c1C(=O)CN1C(=O)NC(C)(c2ccc(Cl)cc2Cl)C1=O (centres undefined) | n | n | n | n | n | 56 | n | n | 32 | 18 | 27
SMILES | MT stabilizer | bCat nuc transl | NPY2 pot ag | NPY-Y2 antag | NPY Y1 blocker | NPY1 pot ag | NPY-Y1 confirm | NPY-Y2 counter | NPY-Y1 agonist | NPY-Y2 agonist | CNGC counter
CCCC(=O)c1ccc(N2CCN(C(=O)c3ccccc3Br)CC2)c(F)c1 | n | n | n | n | n | 34 | n | n | n | n | n
CS(=O)(=O)N1CCN(c2ccccc2NC(=O)Cc2ccccc2)CC1 | n | n | n | n | n | n | x | x | x | x | x
Clc1nc(Cl)nc(-c2cn(-c3ccccc3)c3ccccc23)n1 | x | n | n | x | x | n | x | x | x | x | x
Oc1ccccc1Cn1c(-c2ccccc2O)nc2ccccc21 | n | n | n | n | n | 39 | n | n | 27 | 26 | n
NC(=S)NNC(=O)c1cccc(Br)c1 | n | n | n | x | n | n | x | x | x | x | x
O=C(Nc1cccnc1)c1ccc(COc2cc(Cl)ccc2Cl)o1 | n | n | n | n | n | 54 | n | n | n | 16 | n
CS/C(Nc1cc(Cl)ccc1Cl)=C(/C#N)C(=O)c1ccco1 | x | n | n | x | x | 51 | n | n | n | 16 | n
Cc1c(Cl)ccc2c1NC(=O)[C@]21[C@@H]2C(=O)N(Cc3ccccc3)C(=O)[C@@H]2[C@@H]2CCCN21 | n | x | n | n | n | 31.8 | n | n | n | 10.7 | n
CCCCOc1ccc(/C(N)=N/O)cc1 | n | n | n | n | n | n | x | x | x | x | x
Cn1cc([N+](=O)[O-])c(C(=O)Nc2ccc(C3CCCCC3)cc2)n1 | n | n | n | x | n | 37.3 | n | n | 19.1 | 16.9 | n
O=C(CSCSCC(=O)Nc1ccc2c(c1)OCO2)Nc1ccc2c(c1)OCO2 | n | n | n | n | n | 46 | n | n | n | n | n
CC(=O)NNS(=O)(=O)c1ccc(-c2cc(C(F)(F)F)n(C)n2)s1 | x | n | n | x | x | n | x | x | x | x | x
Cc1[nH]n(-c2ccc([N+](=O)[O-])cc2)c(=O)c1C=NCCN1CCN(C(=O)c2cccc(F)c2)CC1 | n | n | n | n | n | 47 | n | n | n | n | n
O=C(CSc1nnc(CN2CCOCC2)n1-c1ccccc1)Nc1ccc(Cl)cc1 | n | n | n | n | n | n | x | x | x | x | x
COc1ccc(-c2ncccc2OC(=O)C23CC4CC(CC(C4)C2)C3)cc1OC | n | n | n | n | n | n | x | x | x | x | x
Cc1[nH]c(=O)[nH]c(=O)c1S(=O)(=O)N1CCN(c2ccccc2F)CC1 | n | n | n | n | n | n | x | x | x | x | x
CCOC(=O)N1CCN(C(=O)CSCC(=O)Nc2nc(-c3ccc(OC)cc3)cs2)CC1 | n | x | n | n | n | n | x | x | x | x | x
